Source: ChEMBL document CHEMBL2321875 (J Med Chem, 2013)
The source made the active and inactive calls. No cut-off for these calls is given here.

Molecular target: T1, Protein-serine O-palmitoleoyltransferase porcupine (Mus musculus) (UniProt Q9JJJ7)
T1 sequence (whole entry): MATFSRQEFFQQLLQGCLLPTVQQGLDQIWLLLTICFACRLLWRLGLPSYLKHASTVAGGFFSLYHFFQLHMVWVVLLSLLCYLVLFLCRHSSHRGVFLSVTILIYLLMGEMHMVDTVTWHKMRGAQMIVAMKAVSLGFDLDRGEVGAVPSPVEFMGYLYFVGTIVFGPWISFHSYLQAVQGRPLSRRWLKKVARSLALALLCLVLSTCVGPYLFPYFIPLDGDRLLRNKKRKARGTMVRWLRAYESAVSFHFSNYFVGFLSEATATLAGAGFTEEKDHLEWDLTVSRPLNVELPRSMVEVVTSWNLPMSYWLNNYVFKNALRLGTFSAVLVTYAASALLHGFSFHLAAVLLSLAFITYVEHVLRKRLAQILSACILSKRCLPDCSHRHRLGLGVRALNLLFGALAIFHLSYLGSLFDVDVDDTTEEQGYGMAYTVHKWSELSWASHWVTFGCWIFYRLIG
Assay: Inhibition of porcupine in E11.5 mouse embryo kidney assessed as inhibition of Wnt-mediated branching morphogenesis at 10 to 50 nM measured every 24 hrs by fluorescent stereoscopic analysis relative to control
Conditions: not given
In short: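 Kidneys from E11.5 Hoxb7Cre;RosaTomato mouse embryos were cultured at the air/media interface in media containing 1 nM to 1 μM compound, with DMSO controls. Media was replaced and fluorescent stereoscope images were taken every 24 h. The read-out was the fold increase in ureteric bud tip number from 0 to 48 h, compared by Student t test.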

Row | SMILES | inhibition
1 | O=C(CSc1nc2c(c(=O)n1-c1ccccc1)SCC2)Nc1ccc(-c2ccccc2)cn1 | Active

Tested on: Danio rerio
Assay: In vivo inhibition of porcupine in zebrafish embryos assessed as inhibition of Wnt/beta-casein-mediated posterior axis formation at 1 to 5 uM applied in aquarium water by mCherry-based reporter gene assay
Type: functional, organism-based
Conditions: in the assay text read “beta-catenin” for “beta-casein”
In short: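 Zebrafish embryos carrying an mCherry-based Wnt/β-catenin signaling reporter were exposed to increasing concentrations of compound in the aquarium water. Whole-animal fluorescence intensity was quantified, and posterior axis formation was scored.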

Row | SMILES | inhibition
2 | O=C(CSc1nc2c(c(=O)n1-c1ccccc1)SCC2)Nc1ccc(-c2ccccc2)cn1 | Active
3 | O=C(CSc1nc2c(c(=O)n1-c1ccccc1)SCC2)Nc1ccc(-c2ccoc2)cn1 | inactive
4 | O=C(CSc1nc2c(c(=O)n1-c1ccccc1)SCC2)Nc1ccc(-c2cncnc2)cn1 | inactive
5 | O=C(CSc1nc2c(c(=O)n1-c1ccccc1)SCC2)Nc1ccc(-c2cccs2)cn1 | Active

Tested on: Danio rerio
Assay: In vivo inhibition of porcupine in juveline stage of zebrafish assessed as inhibition of Wnt-mediated tail fin regeneration at 5 uM
Type: functional, organism-based
Conditions: not given

Row | SMILES | inhibition
6 | O=C(CSc1nc2c(c(=O)n1-c1ccccc1)SCC2)Nc1ccc(-c2ccccc2)cn1 | Active

Tested on: not listed separately
Assay: Half life in ICR/CD-1 mouse liver S9 fraction at 2 uM by LC-MS/MS analysis
Type: ADME, subcellular
Conditions: not given

Row | SMILES | half-life at 2 µM
7 | O=C(CSc1nc2c(c(=O)n1-c1ccccc1)SCC2)Nc1ccc(-c2ccccc2)cn1 | 26 min

Tested on: not listed separately
Assay: Half life in rat plasma at 2 uM
Type: ADME, cell-free
Conditions: not given

Row | SMILES | half-life at 2 µM
8 | O=C(CSc1nc2c(c(=O)n1-c1ccccc1)SCC2)Nc1ccc(-c2ccccc2)cn1 | 190 min

Tested on: not listed separately
Assay: Half life in mouse plasma at 2 uM
Type: ADME, cell-free
Conditions: not given

Row | SMILES | half-life at 2 µM
9 | O=C(CSc1nc2c(c(=O)n1-c1ccccc1)SCC2)Nc1ccc(-c2ccccc2)cn1 | 2 min

Molecular target: T2, Protein-serine O-palmitoleoyltransferase porcupine (Homo sapiens) (UniProt Q9H237)
T2 sequence (whole entry): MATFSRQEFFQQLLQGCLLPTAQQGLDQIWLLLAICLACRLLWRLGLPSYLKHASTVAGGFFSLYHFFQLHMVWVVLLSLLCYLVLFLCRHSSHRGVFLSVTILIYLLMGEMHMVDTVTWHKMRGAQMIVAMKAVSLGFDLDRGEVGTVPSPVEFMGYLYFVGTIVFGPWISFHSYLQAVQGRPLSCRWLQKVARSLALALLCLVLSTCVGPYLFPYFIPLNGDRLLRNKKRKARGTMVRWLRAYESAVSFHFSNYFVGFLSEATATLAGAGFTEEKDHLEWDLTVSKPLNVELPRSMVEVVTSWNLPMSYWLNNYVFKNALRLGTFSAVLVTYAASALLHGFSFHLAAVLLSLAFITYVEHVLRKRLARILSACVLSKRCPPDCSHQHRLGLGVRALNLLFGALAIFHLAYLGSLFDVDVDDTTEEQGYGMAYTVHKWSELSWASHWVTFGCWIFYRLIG
Assay: Inhibition of porcupine-mediated phosphorylation of dishevelled 2 in HEK293 cells at 2.5 uM
Type: cell-based
Conditions: not given

Row | SMILES | inhibition
10 | O=C(CSc1nc2c(c(=O)n1-c1ccccc1)SCC2)Nc1ccc(-c2ccccc2)cn1 | Active

Molecular target: T3, Protein-serine O-palmitoleoyltransferase porcupine (Mus musculus, UniProt Q9JJJ7)
T3 sequence (Q9JJJ7 whole entry): T1 sequence (whole entry)
Assay: Inhibition of porcupine-mediated Wnt signalling in mouse L cells after 24 hrs by SuperTopflash reporter assay
Type: cell-based
Conditions: not given

Row | SMILES | EC50
11 | O=C(CSc1nc2c(c(=O)n1-c1ccccc1)SCC2)Nc1ccc(-c2cccnc2)cc1 | 0.00045 µM
12 | O=C(CSc1nc2c(c(=O)n1-c1ccc(F)cc1)SCC2)Nc1nc2ccc(Cl)cc2s1 | 0.175 µM
13 | O=C(CSc1nc2c(c(=O)n1-c1ccccc1)SCC2)Nc1ccc(N2CCCCC2)cc1 | 0.03 µM
14 | O=C(CSc1nc2c(c(=O)n1-c1ccccc1)SCC2)Nc1nc2ccc(Cl)cc2s1 | 0.04 µM
15 | O=C(CSc1nc2c(c(=O)n1-c1ccccc1)SCC2)Nc1ccc(-c2ccccc2)cn1 | 0.0005 µM
16 | Cc1ccc2nc(NC(=O)CNC(=O)c3nn(-c4ccccc4)c(=O)c4ccccc34)sc2c1 | 0.035 µM
17 | CCOc1ccc(NC(=O)CSc2nc3c(c(=O)n2-c2ccccc2)SCC3)cc1 | 1 µM
18 | O=C(CSc1nc2c(c(=O)n1-c1ccccc1)SCC2)Nc1ccc(-c2ccco2)cn1 | 0.0035 µM
19 | Cc1ccc2nc(NC(=O)CSc3nc4c(c(=O)n3-c3ccccc3)SCC4)sc2c1 | 0.03 µM
20 | O=C(CSc1nc2c(c(=O)n1-c1ccc(F)cc1)SCC2)Nc1nc2ccc(C(F)(F)F)cc2s1 | 0.1 µM
21 | O=C(CSc1nc2c(c(=O)n1-c1ccccc1)SCC2)Nc1ccc(-c2cccnc2)cn1 | 0.001 µM
22 | O=C(CSc1nc2c(c(=O)n1-c1ccccc1)SCC2)Nc1ccc(-c2ccccc2)cc1 | 0.00075 µM
23 | COc1ccccc1-n1c(SCC(=O)Nc2nc3ccc(C(F)(F)F)cc3s2)nc2c(c1=O)SCC2 | 0.03 µM
24 | COc1ccc(-n2c(SCC(=O)Nc3nc4ccc(C(F)(F)F)cc4s3)nc3c(c2=O)SCC3)cc1 | 0.1 µM
25 | COc1ccc2nc(NC(=O)CNC(=O)c3nn(-c4ccc(F)cc4)c(=O)c4ccccc34)sc2c1 | 0.09 µM
26 | O=C(CNC(=O)c1nn(-c2ccccc2)c(=O)c2ccccc12)Nc1nc2ccc(F)cc2s1 | 0.47 µM
27 | COc1ccccc1-n1c(SCC(=O)Nc2nc3ccc(Cl)cc3s2)nc2c(c1=O)SCC2 | 0.05 µM
28 | O=C(CNC(=O)c1nn(-c2ccccc2)c(=O)c2ccccc12)Nc1nc2ccc(C(F)(F)F)cc2s1 | 0.11 µM
29 | COc1ccc(-n2nc(C(=O)NCC(=O)Nc3nc4ccc(C)cc4s3)c3ccccc3c2=O)cc1 | 0.025 µM
30 | CCOC(=O)c1ccc(NC(=O)CSc2nc3c(c(=O)n2-c2ccccc2)SCC3)cc1 | 0.3 µM
31 | O=C(CNC(=O)c1nn(-c2ccc(F)cc2)c(=O)c2ccccc12)Nc1nc2ccccc2s1 | > 25 µM

Row | SMILES | EC50
32 | CCOC(=O)c1ccc2nc(NC(=O)CNC(=O)c3nn(-c4ccccc4)c(=O)c4ccccc34)sc2c1 | > 25 µM
33 | O=C(CSc1nc2c(c(=O)n1-c1ccccc1)SCC2)Nc1ccccc1-c1ccccc1 | > 5 µM
34 | COc1ccc2nc(NC(=O)CSc3nc4c(c(=O)n3-c3ccc(F)cc3)SCC4)sc2c1 | 0.25 µM
35 | O=C(CNC(=O)c1nn(-c2ccccc2)c(=O)c2ccccc12)Nc1nc2ccc([N+](=O)[O-])cc2s1 | 0.24 µM
36 | COc1ccc(-n2c(SCC(=O)Nc3nc4ccc(OC)cc4s3)nc3c(c2=O)SCC3)cc1 | 0.12 µM
37 | O=C(CSc1nc2c(c(=O)n1-c1ccccc1)SCC2)Nc1nc(-c2ccccc2)cs1 | 0.35 µM
38 | O=C(CNC(=O)c1nn(-c2ccccc2)c(=O)c2ccccc12)Nc1nc2ccccc2s1 | 2.6 µM
39 | O=C(CSc1nc2c(c(=O)n1-c1ccccc1)SCC2)Nc1ncc(-c2ccoc2)cn1 | 0.0015 µM
40 | O=C(CSc1nc2c(c(=O)n1-c1ccccc1)SCC2)Nc1ccc(-c2ccccn2)cc1 | 0.004 µM
41 | COc1ccc(-n2c(SCC(=O)Nc3nc4ccc(Cl)cc4s3)nc3c(c2=O)SCC3)cc1 | 0.035 µM
42 | O=C(CSc1nc2c(c(=O)n1-c1ccccc1)SCC2)Nc1ncc(-c2ccco2)cn1 | 0.0035 µM
43 | O=C(CNC(=O)c1nn(-c2ccccc2)c(=O)c2ccccc12)Nc1nc2ccc(Cl)cc2s1 | 0.03 µM
44 | COc1ccc2nc(NC(=O)CNC(=O)c3nn(-c4ccccc4OC)c(=O)c4ccccc34)sc2c1 | 0.09 µM
45 | O=C(CSc1nc2c(c(=O)n1-c1ccccc1)SCC2)Nc1ccc(-c2ccncc2)cc1 | 0.003 µM
46 | Cc1ccc2nc(NC(=O)CSc3nc4c(c(=O)n3-c3ccc(F)cc3)SCC4)sc2c1 | 0.04 µM
47 | CN(C)c1ccc(NC(=O)CSc2nc3c(c(=O)n2-c2ccccc2)SCC3)cc1 | > 1 µM
48 | O=C(CSc1nc2c(c(=O)n1-c1ccccc1)SCC2)Nc1ncc(-c2ccccc2)cn1 | 0.015 µM
49 | COc1ccc2nc(NC(=O)CSc3nc4c(c(=O)n3-c3ccccc3OC)SCC4)sc2c1 | 0.05 µM
50 | O=C(CSc1nc2c(c(=O)n1-c1ccccc1)SCC2)Nc1ccc(-c2ccoc2)cn1 | 0.0015 µM
51 | COc1ccc2nc(NC(=O)CNC(=O)c3ccc(=O)n(-c4ccccc4)c3)sc2c1 | > 25 µM
52 | COc1ccc(-n2nc(C(=O)NCC(=O)Nc3nc4ccccc4s3)c3ccccc3c2=O)cc1 | 25 µM

Row | SMILES | EC50
53 | O=C(CNC(=O)c1nn(-c2ccc(F)cc2)c(=O)c2ccccc12)Nc1nc2ccc(C(F)(F)F)cc2s1 | 0.09 µM
54 | O=C(CSc1nc2c(c(=O)n1-c1ccccc1)SCC2)Nc1ccc(-c2cncnc2)cn1 | 0.0055 µM
55 | O=C(CNC(=O)c1nn(-c2ccc(F)cc2)c(=O)c2ccccc12)Nc1nc2ccc(Cl)cc2s1 | 0.025 µM
56 | O=C(CNC(=O)c1nn(-c2ccccc2)c(=O)c2ccccc12)Nc1nccs1 | > 25 µM
57 | COc1ccccc1-n1nc(C(=O)NCC(=O)Nc2nc3ccccc3s2)c2ccccc2c1=O | 10 µM
58 | O=C(CSc1nc2c(c(=O)n1-c1ccccc1)SCC2)Nc1nc2ccc(C(F)(F)F)cc2s1 | 0.04 µM
59 | COc1ccc2nc(NC(=O)CSc3nc4c(c(=O)n3-c3ccccc3)SCC4)ccc2c1 | 0.58 µM
60 | O=C(CSc1nc2c(c(=O)n1-c1ccccc1)SCC2)Nc1cccc(-c2ccccc2)c1 | > 5 µM
61 | O=C(CSc1nc2c(c(=O)n1-c1ccccc1)SCC2)Nc1ccc(-c2ccsc2)cn1 | 0.002 µM
62 | CC(=O)c1ccc(NC(=O)CSc2nc3c(c(=O)n2-c2ccccc2)SCC3)cc1 | > 1 µM
63 | O=C(CSc1nc2c(c(=O)n1-c1ccccc1)SCC2)Nc1ccc(-c2ccccc2)nc1 | 0.0003 µM
64 | COc1ccc(-n2nc(C(=O)NCC(=O)Nc3nc4ccc(Cl)cc4s3)c3ccccc3c2=O)cc1 | 0.015 µM
65 | CCn1c(SCC(=O)Nc2nc3ccccc3s2)nc2c(c1=O)SC(C)C2 (stereo not drawn) | 4 µM
66 | COc1ccccc1-n1c(SCC(=O)Nc2nc3ccc(C)cc3s2)nc2c(c1=O)SCC2 | 0.025 µM
67 | O=C(CSc1nc2c(c(=O)n1-c1ccccc1)SCC2)Nc1ccc(-c2cccs2)cn1 | 0.0003 µM
68 | Cc1ccc2nc(NC(=O)CSc3nc4c(c(=O)n3C)SC(C)C4)sc2c1 (stereo not drawn) | 0.015 µM
69 | COc1ccc2nc(NC(=O)CNC(=O)c3nn(-c4ccccc4)c(=O)c4ccccc34)sc2c1 | 0.21 µM
70 | O=C(CSc1nc2c(c(=O)n1-c1ccccc1)SCC2)Nc1ncc(-c2ccccc2)s1 | 0.055 µM
71 | Cc1ccc2nc(NC(=O)CNC(=O)c3nn(-c4ccc(F)cc4)c(=O)c4ccccc34)sc2c1 | 0.1 µM
72 | COc1ccc(-n2nc(C(=O)NCC(=O)Nc3nc4ccc(OC)cc4s3)c3ccccc3c2=O)cc1 | 0.06 µM
73 | COc1ccc2nc(NC(=O)CSc3nc4c(c(=O)n3-c3ccccc3)SCC4)sc2c1 | 0.04 µM
